Data: ChEMBL document CHEMBL1821590, “Novel dihydropyrimidines and its pyrazole derivatives: synthesis and pharmacological screening” (Eur J Med Chem, 2011)
Values after ≈ are worked out from the molar mass of the structure shown.

Legend:
Assay type in all cases: functional
[1] = Antioxidant activity assessed as nitric oxide radical scavenging activity after 150 mins
Outline: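 10 mM sodium nitroprusside (4 mL), PBS pH 7.4 (1 mL) and sample or ascorbic acid in DMSO (1 mL, 12.5–100 µg/mL), incubated 150 min at 25 °C. Nitrite detected with sulphanilic acid (5 min) then naphthylethylenediamine (30 min, diffused light). Read at […]. Triplicate. % inhibition = [1 − (Vt/Vc)] × 100. IC50 derived from it.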

[2] = test system: Metaphire posthuma; assay: Anthelmintic activity against Pheretima posthuma assessed as time taken for parasite death at 0.5% w/v
Outline: (§1)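 Earthworms (Pheretima posthuma, spelled Perituma posthuma in text) exposed to test compounds at 0.1, 0.2 and 0.5% w/v. Albendazole served as standard, with an untreated control. Paralysis was recorded as the time until worms became motionless, then time to death was recorded, in minutes. Each value is the mean of three determinations with S.D.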

[3] = test system: Candida albicans; assay: Antimicrobial activity against Candida albicans at 100 ug/ml by paper disc method; details: read-out: IZ
Outline: (§2)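 Paper disc method against A. niger and C. albicans, with compounds at 25, 50 and 100 µg/mL. Amphotericin-B as standard.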

[4] = test system: Bacillus subtilis; assay: Antimicrobial activity against Bacillus subtilis at 25 ug/ml by agar plate diffusion technique; details: read-out: IZ
Outline: (§3)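 Agar plate diffusion against E. coli, P. aeruginosa, S. aureus and B. subtilis, with compounds at 25, 50 and 100 µg/mL. Streptomycin as standard.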

[5] = Antioxidant activity assessed as inhibition of lipid peroxidation using egg lecithin liposomes incubated for 1 hr
Outline: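 Egg lecithin (3 mg/mL, phosphate buffer pH 7.4) sonicated 10 min to form liposomes. Sample or ascorbic acid (12.5–100 µg/mL) added. Peroxidation induced with FeCl3 and L-ascorbic acid, 1 h at 37 °C. Stopped with HCl/TCA/TBA/BHA, boiled 15 min, centrifuged, supernatant read at 532 nm. Triplicate. % inhibition vs control. IC50 derived.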

[6] = test system: Candida albicans; assay: Antimicrobial activity against Candida albicans at 50 ug/ml by paper disc method; details: read-out: IZ; outline: as §2
[7] = test system: Bacillus subtilis; assay: Antimicrobial activity against Bacillus subtilis at 50 ug/ml by agar plate diffusion technique; details: read-out: IZ; outline: as §3
[8] = Antioxidant activity assessed as hydrogen peroxide scavenging activity after 10 mins
Outline: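 H2O2 (20 mM) in PBS pH 7.4. 1 mL of sample or ascorbic acid in methanol (12.5–100 µg/mL) added to 2 mL H2O2 solution. A230 read after 10 min. % inhibition = [1 − (Vt/Vc)] × 100. Triplicate, averaged. IC50 derived from % inhibition across concentrations.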

[9] = test system: Aspergillus niger; assay: Antimicrobial activity against Aspergillus niger at 25 ug/ml by paper disc method; details: read-out: IZ; outline: as §2
[10] = test system: Metaphire posthuma; assay: Anthelmintic activity against Pheretima posthuma assessed as time taken for complete parasite paralysis at 0.1% w/v
Outline: (§4)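 Earthworms (Pheretima posthuma) exposed to test solutions at 0.1, 0.2 and 0.5% w/v; time in minutes to complete paralysis (worms motionless) recorded. Albendazole as standard. Mean of three determinations ± S.D.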

[11] = test system: Aspergillus niger; assay: Antimicrobial activity against Aspergillus niger at 50 ug/ml by paper disc method; details: read-out: IZ; outline: as §2
[12] = test system: Metaphire posthuma; assay: Anthelmintic activity against Pheretima posthuma assessed as time taken for complete parasite paralysis at 0.2% w/v; outline: as §4
[13] = test system: Bacillus subtilis; assay: Antimicrobial activity against Bacillus subtilis at 100 ug/ml by agar plate diffusion technique; details: read-out: IZ; outline: as §3
[14] = test system: Staphylococcus aureus; assay: Antimicrobial activity against Staphylococcus aureus at 50 ug/ml by agar plate diffusion technique; details: read-out: IZ; outline: as §3
[15] = Antiinflammatory activity assessed as inhibition of albumin denaturation at 100 ug/ml by UV-visible spectrophotometry
Outline: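 Compounds dissolved in minimal DMF, diluted in PBS pH 7.4 (final DMF <2.5%). 1 mL test solution (100 µg/mL) plus 1 mL 1% albumin in PBS, 15 min at 27 ± 1 °C, then heated 10 min at 60 ± 1 °C. After cooling, turbidity read at 660 nm. % inhibition = [(Vt/Vc) − 1] × 100 against a no-drug control. Triplicate, averaged. Diclofenac standard.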

[16] = test system: Staphylococcus aureus; assay: Antimicrobial activity against Staphylococcus aureus at 100 ug/ml by agar plate diffusion technique; details: read-out: IZ; outline: as §3
[17] = Antioxidant activity assessed as potassium ferricyanide ion reducing power after 20 mins
Outline: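 Oyaizu method. Samples or ascorbic acid in DMF (12.5–100 µg/mL) mixed with 0.2 M phosphate buffer pH 6.6 and 1% potassium ferricyanide, 20 min at 50 °C. 10% TCA added, centrifuged. Supernatant mixed with water and 0.1% FeCl3, read at 700 nm. % = [(Vt/Vc) − 1] × 100. IC50 derived.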

[18] = test system: Metaphire posthuma; assay: Anthelmintic activity against Pheretima posthuma assessed as time taken for parasite death at 0.2% w/v; outline: as §1
[19] = test system: Metaphire posthuma; assay: Anthelmintic activity against Pheretima posthuma assessed as time taken for complete parasite paralysis at 0.5% w/v; outline: as §4
[20] = test system: Metaphire posthuma; assay: Anthelmintic activity against Pheretima posthuma assessed as time taken for parasite death at 0.1% w/v; outline: as §1
[21] = test system: Staphylococcus aureus; assay: Antimicrobial activity against Staphylococcus aureus at 25 ug/ml by agar plate diffusion technique; details: read-out: IZ; outline: as §3
[22] = test system: Aspergillus niger; assay: Antimicrobial activity against Aspergillus niger at 100 ug/ml by paper disc method; details: read-out: IZ; outline: as §2
[23] = test system: Candida albicans; assay: Antimicrobial activity against Candida albicans at 25 ug/ml by paper disc method; details: read-out: IZ; outline: as §2
[24] = test system: Escherichia coli; assay: Antimicrobial activity against Escherichia coli at 100 ug/ml by agar plate diffusion technique; details: read-out: IZ; outline: as §3
[25] = test system: Escherichia coli; assay: Antimicrobial activity against Escherichia coli at 25 ug/ml by agar plate diffusion technique; details: read-out: IZ; outline: as §3
[26] = test system: Pseudomonas aeruginosa; assay: Antimicrobial activity against Pseudomonas aeruginosa at 50 ug/ml by agar plate diffusion technique; details: read-out: IZ; outline: as §3
[27] = test system: Pseudomonas aeruginosa; assay: Antimicrobial activity against Pseudomonas aeruginosa at 25 ug/ml by agar plate diffusion technique; details: read-out: IZ; outline: as §3
[28] = test system: Pseudomonas aeruginosa; assay: Antimicrobial activity against Pseudomonas aeruginosa at 100 ug/ml by agar plate diffusion technique; details: read-out: IZ; outline: as §3
[29] = test system: Escherichia coli; assay: Antimicrobial activity against Escherichia coli at 50 ug/ml by agar plate diffusion technique; details: read-out: IZ; outline: as §3

SMILES	IC50 [1] [µg/mL]	Time [2] [min]	zone of inhibition at 100 µg/mL [3] [mm]	zone of inhibition at 25 µg/mL [4] [mm]	IC50 [5] [µg/mL]	zone of inhibition at 50 µg/mL [6] [mm]	zone of inhibition at 50 µg/mL [7] [mm]	IC50 [8] [µg/mL]	zone of inhibition at 25 µg/mL [9] [mm]	Time [10] [min]	zone of inhibition at 50 µg/mL [11] [mm]	Time [12] [min]	zone of inhibition at 100 µg/mL [13] [mm]	inhibition [15] [%]	IC50 [17] [µg/mL]	Time [18] [min]	Time [19] [min]	Time [20] [min]	zone of inhibition at 100 µg/mL [22] [mm]	zone of inhibition at 25 µg/mL [23] [mm]	further results
Cn1c(NN)nc(-c2cccs2)c(C#N)c1=O	63 (≈ 255 µM)	40.3	15.9	9.27	68 (≈ 275 µM)	13.8	10.1	53 (≈ 214 µM)	10.2	32.35	12.8	29.13	15.4	36.4	61 (≈ 247 µM)	44.42	26.13	58.24	15.9	10.7	zone of inhibition at 50 µg/mL [14]: 10.6 mm; zone of inhibition at 100 µg/mL [16]: 13.4 mm; zone of inhibition at 25 µg/mL [21]: 9.12 mm
Cn1c(NN)nc(-c2cccc(O)c2O)c(C#N)c1=O	44 (≈ 161 µM)	60.27	18.7	11.5	31 (≈ 113 µM)	13.8	14.5	29 (≈ 106 µM)	7.06	52.22	8.44	48.56	22.1	28.8	34 (≈ 124 µM)	63.98	45.65	66.22	15	9.35	zone of inhibition at 100 µg/mL [24]: 10.2 mm; zone of inhibition at 25 µg/mL [25]: 8.72 mm; zone of inhibition at 50 µg/mL [26]: 10.1 mm; zone of inhibition at 25 µg/mL [27]: 8.1 mm; zone of inhibition at 100 µg/mL [28]: 12.9 mm; zone of inhibition at 50 µg/mL [29]: 8.16 mm
COc1ccc(-c2nc(NN)n(C)c(=O)c2C#N)cc1	56 (≈ 206 µM)	57.45	15.8	9.26	39 (≈ 144 µM)	10.7	10.3	32 (≈ 118 µM)	8.32	47.23	10	45.23	13.6	20.6	41 (≈ 151 µM)	60.22	42.6	62.32	17	8.14	zone of inhibition at 100 µg/mL [24]: 7.49 mm; zone of inhibition at 25 µg/mL [25]: 6.28 mm; zone of inhibition at 50 µg/mL [26]: 6.96 mm; zone of inhibition at 25 µg/mL [27]: 5 mm; zone of inhibition at 100 µg/mL [28]: 7.21 mm; zone of inhibition at 50 µg/mL [29]: 7.71 mm
CSc1nc(-c2ccc(N(C)C)cc2)c(C#N)c(=O)n1C	93 (≈ 310 µM)	54.1	17.9	10.3	98 (≈ 326 µM)	14.4	13.9	84 (≈ 280 µM)	11.1	35.25	14.5	44.52	20.3	19.3	78 (≈ 260 µM)	55.59	40.22	47.57	19.7	11.8	zone of inhibition at 50 µg/mL [26]: 8.52 mm; zone of inhibition at 25 µg/mL [27]: 6.06 mm; zone of inhibition at 50 µg/mL [14]: 8.25 mm; zone of inhibition at 100 µg/mL [16]: 9.38 mm; zone of inhibition at 100 µg/mL [28]: 10.6 mm; zone of inhibition at 25 µg/mL [21]: 6.38 mm
Cn1c(NN)nc(-c2ccco2)c(C#N)c1=O	65 (≈ 281 µM)	50.98	16	10.8	78 (≈ 337 µM)	10.2	13.3	58 (≈ 251 µM)	9.82	43.73	10.1	40.73	14.2	36.6	64 (≈ 277 µM)	57.48	37.52	61.58	17.6	8.26	zone of inhibition at 50 µg/mL [14]: 10.5 mm; zone of inhibition at 100 µg/mL [16]: 12.2 mm; zone of inhibition at 25 µg/mL [21]: 8.02 mm
